In data set [1] the test system is Trypanosoma brucei. The data set can be described thus: Antitrypanosomal activity against Trypanosoma brucei 427 bloodstream forms assessed as parasitic growth inhibition after 48 hrs by alamar blue assay. Particulars: Trypanosoma brucei, 427, 48 h. The class given is functional. An outline of the steps: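 Bloodstream-form strain 427 trypomastigotes cultured in HMI-9 with 10% FBS, penicillin and streptomycin at 37°C, 5% CO2. Seeded at 1 × 10^4 per well, serial compound dilutions from 20 mM DMSO stocks, triplicate. Growth read with Alamar Blue at 48 h; pentamidine run as positive control in each assay.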
A general note: Resazurin is reduced to fluorescent resorufin, in cell work by metabolically active cells.

Data set [2] can be described thus: Inhibition of Trypanosoma brucei methionyl tRNA synthetase preincubated for 15 mins followed by L-methionine substrate addition measured after 120 mins by ATP- depletion chemiluminescence assay. The method in brief:
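Triplicate. Compound pre-incubated 15 min at room temperature with 50 nM TbMetRS, 200 µg/mL E. coli tRNA, 0.1 U/mL pyrophosphatase, 0.2 mM spermine, BSA, DTT, 25 mM HEPES-KOH pH 7.9, 10 mM MgCl2, 50 mM KCl, 2% DMSO. Started with 100 nM ATP and 32 µM L-methionine; after 120 min, Kinase-Glo luminescence read. IC50 from sigmoidal dose-response fit.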

Data set [3] deals with Trypanosoma brucei. The data set can be described thus: Binding affinity to Trypanosoma brucei methionyl-tRNA synthetase assessed as change in melting temperature at 100 uM by SYPRO orange dye based thermal shift assay. An outline of the steps: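 TbMetRS in 100 mM HEPES pH 7.5, 100 mM NaCl, 10 mM ATP-Mg with SYPRO Orange; compound at 100 µM final. Fluorescence measured in triplicate from 25 to 90 °C in 0.2 °C steps. Tm taken as the temperature of the first-derivative maximum.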

Data set [4] is described as follows: Cytotoxicity against human HepG2 cells assessed as cell viability after 48 hrs by alamar blue assay. The class given is toxicity, cell-based. An outline of the steps: (§1)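 CRL-1855 cells grown in RPMI and HepG2 cells in DMEM/F-12, both with 10% FBS, penicillin and streptomycin. Plated at 5 × 10^3 per well with serial compound dilutions in quadruplicate for 48 h. Alamar Blue added for a further 4 h at 37 °C, 5% CO2. OD570–600 viability referenced to untreated cells.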

Data set [5] is described as follows: Cytotoxicity against human CRL-1855 cells assessed as cell viability after 48 hrs by alamar blue assay. The class given is toxicity, cell-based. The method in brief:
as §1

The nature of data set [6]: Cmax in mouse at 50 mg/kg, administered through oral gavage by LC-MS analysis. The data set is classed as ADME, organism-based. Also on record: dose 50 mg/kg, route oral. Particulars: in vivo. An outline of the steps:
(§2)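 Mice dosed by oral gavage at 50 mg/kg in 0.2 mL vehicle (7% tween80, 3% ethanol, 5% DMSO, 0.9% saline); plasma compound levels followed to give Cmax and AUC.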

Data set [7] is described as follows: AUC in mouse at 50 mg/kg, administered through oral gavage by LC-MS analysis. The class given is ADME, organism-based. Particulars: in vivo. The method in brief: as §2
The nature of data set [8]: Selectivity index, ratio of EC50 for human CRL-1855 cells to EC50 for Trypanosoma brucei 427 bloodstream forms. The class given is toxicity, cell-based. The conditions noted are these: read-out: Ratio EC50.
Data set [9] deals with Trypanosoma brucei. Kind of data set: Inhibition of Trypanosoma brucei 427 recombinant full length N-terminal 6His-tagged methionyl tRNA synthetase expressed in Escherichia coli assessed as decrease in incorporation of [3H]L-methionine into tRNA at 1 uM preincubated for 15 mins followed by Escherichia coli tRNA addition measured after 120 mins by scintillation counting method.

Data set [10] concerns Trypanosoma brucei. The data set can be described thus: Inhibition of Trypanosoma brucei 427 recombinant full length N-terminal 6His-tagged methionyl tRNA synthetase expressed in Escherichia coli assessed as decrease in incorporation of [3H]L-methionine into tRNA at 10 uM preincubated for 15 mins followed by Escherichia coli tRNA addition measured after 120 mins by scintillation counting method.

The results in this text go back to ChEMBL document CHEMBL3877291, “Structure-guided design of novel Trypanosoma brucei Methionyl-tRNA synthetase inhibitors” (Eur J Med Chem, 2016).

For orientation: EC50 means the concentration that produces a half-maximal response. Broadly, the IC50 is the concentration that inhibits the measured activity by half. A higher IC50 goes with weaker potency in that assay. As a reminder, the ΔTm is the shift of the melting midpoint relative to a reference. As for `Clc1cc(Cl)cc(CN[C@@H]2CCC[C@H](c3nc4nc(Cl)ccc4[nH]3)C2)c1`, the 50% effective concentration (EC50) in data set [1] stood at 580 nM. This molecule also registered a half-inhibitory concentration (IC50) in data set [2] of 106 nM. Also, the ΔTm in data set [3] turned out to be 13.1 °C.

Consider `Clc1cc(Cl)cc(CNCCSc2nc3nc(Cl)ccc3[nH]2)c1`, for which the concentration for a half-maximal effect (EC50) in [1] is 1400 nM. The concentration for half-maximal inhibition (IC50) in [2] was 1050 nM.

Turning to `Clc1cc(Cl)cc(CNC2CCCCN(c3nc4nc(Cl)ccc4[nH]3)C2)c1` (stereo not given), the concentration for a half-maximal effect (EC50) in data set [1] is 1810 nM. In [2], this molecule showed an IC50 of 682 nM. Further, the shift in melting temperature (ΔTm) in [3] amounted to 6.8 °C.

Regarding `Clc1cc(Cl)cc(CNC2CCCC(c3nc4nc(Cl)ccc4[nH]3)C2)c1` (stereo not given), the EC50 in data set [1] was determined as 359 nM. The EC50 at 48 h in data set [4] worked out at 32300 nM; in data set [5] it was 33100 nM. Besides, the concentration for half-maximal inhibition (IC50) in [2] came to 124 nM. Also, the thermal shift (ΔTm) in data set [3] stood at 14.2 °C.

For `O=C(Nc1cc(Cl)cc(Cl)c1)[C@H]1CCCN(c2nc3nc(Cl)ccc3[nH]2)C1`, the half-maximal effective concentration (EC50) in data set [1] was more than 20000 nM. The concentration for half-maximal inhibition (IC50) in data set [2] was more than 10000 nM. For the same molecule, in data set [3], the ΔTm worked out at 2.6 °C.

`Clc1cc(Cl)cc(CNC2CCCC(c3nc4cc(Cl)ccc4[nH]3)C2)c1` (stereo not given): the concentration for a half-maximal effect (EC50) in [1] was 1950 nM. Besides, the IC50 in [2] was determined as 580 nM. Further, in [3], the shift in melting temperature (ΔTm) is 12.6 °C.

Turning to `CCN(CC)CCCC(C)Nc1c2ccc(Cl)cc2nc2ccc(OC)cc12` (stereo not given) [QUINACRINE], the results for the 50% effective concentration (EC50) at 48 h in data set [4] and in data set [5] were 11900 nM and 2120 nM, respectively.

Consider `Clc1cc(Cl)cc(CNC2CN(c3nc4nc(Cl)ccc4[nH]3)C2)c1`, for which the EC50 in data set [1] worked out at 15300 nM. The same molecule showed an IC50 in data set [2] of 2170 nM. Also, the ΔTm in data set [3] is 6.4 °C.

As to `Clc1cc(Cl)cc(CN[C@@H]2CCCN(c3nc4nc(Cl)ccc4[nH]3)C2)c1`, in data set [1], the EC50 is 999 nM. In [2], the IC50 was 192 nM. Besides, the ΔTm in data set [3] came out at 13.1 °C.

For `O=C(Cc1cc(Cl)cc(Cl)c1)N1CCCC(c2nc3cc(Cl)ccc3[nH]2)C1` (stereo not given), the EC50 in data set [1] was found to be 1400 nM. Further, the 50% effective concentration (EC50) at 48 h in data set [4] came to 35400 nM; in [5], 22800 nM. The same molecule yielded a half-inhibitory concentration (IC50) in [2] of 60 nM. Moreover, the ΔTm in [3] stood at 7.2 °C.

Regarding `Clc1cc(Cl)cc(CN[C@H]2CCN(c3nc4ccc(Cl)nc4[nH]3)C2)c1`, the EC50 in data set [1] came to 1540 nM. Also, the IC50 in [2] is less than 50 nM. Moreover, the shift in melting temperature (ΔTm) in data set [3] amounted to 11.4 °C.

Turning to `Clc1cc(Cl)cc(NCC2CCCN(c3nc4nc(Cl)ccc4[nH]3)C2)c1` (stereo not given), the concentration for a half-maximal effect (EC50) in data set [1] is 343 nM. Further, the concentration for a half-maximal effect (EC50) at 48 h in [4] turned out to be 29200 nM; in [5], 15400 nM. In data set [2], this molecule displayed a concentration for half-maximal inhibition (IC50) of less than 50 nM. Further, in data set [3], the ΔTm was 14.4 °C.

Take `N=C(N)c1ccc(OCCCCCOc2ccc(C(=N)N)cc2)cc1` [PENTAMIDINE]: the EC50 in data set [1] was 0.9 nM.

Regarding `Clc1cc(Cl)cc(CNC2CCCN(c3nc4nc(Cl)ccc4[nH]3)C2)c1` (stereo not given), the EC50 in data set [1] worked out at 82 nM. For the same molecule, the half-maximal effective concentration (EC50) at 48 h is more than 50000 nM in data set [4] and 46200 nM in data set [5]. In data set [2], this molecule showed a 50% inhibitory concentration (IC50) of less than 50 nM. Further, the ΔTm in data set [3] amounted to 18.4 °C.

Consider `Clc1cc(Cl)cc(CNCCCc2nc3ccc(Cl)cc3[nH]2)c1`, for which the EC50 in [1] worked out at 2150 nM. The molecule further came in with an IC50 in data set [2] of 243 nM. Also, the thermal shift (ΔTm) in [3] came out at 10.8 °C.

Turning to `Clc1cc(Cl)cc(CNCCCc2nc3ccc(Cl)nc3[nH]2)c1`, in data set [1], the EC50 amounted to 307 nM. For the same molecule, the EC50 at 48 h in data set [4] worked out at 45600 nM; in [5], 45700 nM. Moreover, the IC50 in data set [2] was less than 50 nM. The ΔTm in data set [3] was 12.8 °C.

What is called Cmax is the peak of the concentration-time curve. As usually defined, the AUC is the area under the concentration-time curve, a measure of exposure. A high value points to more exposure. For `Clc1cc(Cl)cc(CN[C@H]2CCCN(c3nc4nc(Cl)ccc4[nH]3)C2)c1`, the EC50 in data set [1] was 39 nM. Also, the EC50 at 48 h turned out to be 49000 nM in data set [4] and 29300 nM in data set [5]. In data set [6], this molecule displayed a Cmax of 37.6 µM. Besides, in data set [2], the IC50 was less than 50 nM. In data set [7], this molecule came in with an area under the curve (AUC) of 104 µM·h. Further, the selectivity ratio in data set [8] was determined as 751. For the same molecule, in [3], the ΔTm was 19 °C.

Regarding `O=C(N[C@H]1CCCN(c2nc3nc(Cl)ccc3[nH]2)C1)c1cc(Cl)cc(Cl)c1`, the EC50 in [1] was more than 20000 nM. In data set [2], the concentration for half-maximal inhibition (IC50) is more than 10000 nM. In addition, the ΔTm in [3] stood at 0 °C.

Turning to `O=C(Cc1cc(Cl)cc(Cl)c1)N1CCCC(c2nc3c(Cl)cccc3[nH]2)C1` (stereo not given), the EC50 in [1] is 8810 nM. This molecule also registered an IC50 in data set [2] of 926 nM. Moreover, in data set [3], the thermal shift (ΔTm) was determined as 7.4 °C.

As for `Clc1cc(Cl)cc(CNC2CCN(c3nc4nc(Cl)ccc4[nH]3)CC2)c1`, in data set [1], the EC50 was determined as 13300 nM. In addition, in data set [2], it took 4970 nM to reach half-maximal inhibition (IC50). In addition, the ΔTm in [3] is 5.8 °C.

Take `Clc1cc(Cl)cc(CO[C@H]2CCCN(c3nc4nc(Cl)ccc4[nH]3)C2)c1`: the EC50 in [1] was 8800 nM. For the same molecule, the 50% inhibitory concentration (IC50) in data set [2] came out at 196 nM. Also, in [3], the shift in melting temperature (ΔTm) was 7.5 °C.

In the case of `O=C(Cc1cc(Cl)cc(Cl)c1)N1CCCC(c2nc3ccccc3[nH]2)C1` (stereo not given), the EC50 in data set [1] was more than 5000 nM. The same molecule displayed an IC50 in [2] of 288 nM. The ΔTm in data set [3] came out at 7.8 °C.

`Clc1cc(Cl)cc(CCN2CCCC(c3nc4nc(Cl)ccc4[nH]3)C2)c1` (stereo not given): the EC50 in [1] was determined as 3760 nM. This molecule yielded a concentration for half-maximal inhibition (IC50) in data set [2] of more than 10000 nM. Besides, the ΔTm in [3] was 6 °C.

Consider `Clc1cc(Cl)cc(CN[C@@H]2CCN(c3nc4ccc(Cl)nc4[nH]3)C2)c1`, for which, in [1], the half-maximal effective concentration (EC50) is 9010 nM. The molecule further gave an IC50 in [2] of 696 nM. In addition, the thermal shift (ΔTm) in data set [3] is 7.2 °C.

By inhibition is commonly meant how much of the control response was suppressed. Regarding `Cc1cc2cc(C(=O)N3CCCC(c4nc5ccccc5[nH]4)C3)ccc2o1` (stereo not given), the figures for the inhibition in data set [9] and in [10] were 20% and 78%, respectively.
